Hits are enriched below; roughly 2.6% of the tested compounds scored in any of these assays.
PAD4 FP inh = human PAD4 inhibitors, primary screen, biochemical, fluorescence polarization, 1536-well format | 330,000 compounds, 0.41% hits | inhibition, % at 6.36 µM | recombinant PAD4, RCA probe fluorescence polarization;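 active = percent inhibition above a cutoff equal to the mean of all tested compounds plus 3 SD, cut at about 15% in these data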;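 note: 0% = PAD4 with RCA probe and DMSO and 100% = probe without PAD4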
GSTO1 counter = inhibitors of recombinant GSTO1, primary screen, counter-screen for RBBP9 inhibitor project, biochemical, fluorescence polarization. AID 1974, 2009. inhibition, % at 5.96 µM. 300,000 compounds, 1.1% hits. Glutathione S-transferase omega-1 (Homo sapiens), P78417. activity-based probe fluorescence polarization;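 active = inhibition above the campaign mean inhibition plus 3 SD, cut at about 35% in these data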;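 note: 0% = GSTO1-1 with DMSO and 100% = wells lacking GSTO1-1 enzyme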
TDP2 inh = human TDP2 enzyme inhibitors, primary screen, biochemical, epi absorbance, recombinant enzyme. AID 720702, 2013. T5PNP hydrolysis, p-nitrophenol absorbance 415 nm. 370,000 compounds, 0.34% hits. inhibition, % at 12.8 µM;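 active = inhibition above the mean of all tested compounds plus 3 SD, set per campaign, cut at about 25% in these data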;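 note: 0% = DMSO with enzyme and 100% = buffer with substrate but no TDP2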
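Read-out basis: percent inhibition. System: recombinant human TDP2. Buffer or medium: Mg2+-containing Tris-HCl buffer, pH 7.5. Repeats: single replicate. Timing: reaction 2 h, 37 °C. Benchmarks: high control without enzyme, low control DMSO plus TDP2. Probe or stimulus: 5 mM T5PNP. Doses: 12.8 µM only. Measured by: epi absorbance of p-nitrophenol freed from T5PNP by hydrolysis.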
Apaf-1 inh = inhibitors of human Apaf-1 apoptosome, primary screen, biochemical, DEVD-Rh110 fluorescence, uHTS | Apoptotic protease-activating factor 1 (Homo sapiens), O14727 | 330,000 compounds, 0.71% hits | inhibition, % at 20 µM | reconstituted apoptosome caspase-3 activity; active = inhibition of at least 40% at 20 µM;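 note: plate controls were DMSO wells for no effect and DEVD-CHO caspase inhibitor wells for full effect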
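Assay system: Apoptosome proteins | Medium: pH 7.5 Hepes buffer with CHAPS, BSA, DTT | Also added: Cytochrome c and DEVD-Rh110 substrate | Times: 30 min plus 50 min, RT | Detection: Rhodamine 110 fluorescence at Ex 480/Em 540 nm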
PRMT1 inh = PRMT1 methyltransferase inhibitors, primary screen, biochemical, fluorescence polarization; recombinant PRMT1, activity-based probe fluorescence polarization; 370,000 compounds, 1.3% hits; AID 652257, 2013; inhibition, % at 2.79 µM; Protein arginine N-methyltransferase 1 (Homo sapiens), Q99873;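 active = inhibition above about 21% made by adding two undisclosed values, limit read from the data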
GSTO1 confirm = GSTO1 inhibitor hit confirmation, counter-screen for RBBP9 inhibitor project, biochemical, fluorescence polarization, triplicate. shares compounds with GSTO1 counter. recombinant GSTO1, probe fluorescence polarization. inhibition, % at 5.96 µM. 2,400 compounds, 54% hits. AID 2176, 2009;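 active = inhibition above the primary screen's cutoff, its mean inhibition plus 3 SD, cut at about 35% in these data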;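 note: loss of polarization as inhibitors block binding of rhodamine sulfonate ester activity probe; 0% = GSTO1 with DMSO and 100% = wells lacking GSTO1 enzyme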
PAD4 confirm = human PAD4 inhibitors, confirmation, biochemical, fluorescence polarization. shares compounds with PAD4 FP inh. recombinant PAD4, RCA probe fluorescence polarization. inhibition, % at 6.36 µM. 1,200 compounds, 28% hits. AID 488796, 2010;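 active = mean inhibition across replicates above the hit cutoff set by the earlier primary screen, cut at about 15% in these data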;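 note: inhibitors block active-site labeling by the probe so polarization falls; 0% = PAD4 with probe and DMSO and 100% = probe without PAD4 enzyme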
Apaf-1 inh conf2 = Apaf-1 inhibitors, single-dose retest, confirmation, biochemical, fluorescence, DEVD-Rh110, 20 µM; shares compounds with Apaf-1 inh; reconstituted apoptosome, caspase-3 DEVD-Rh110 fluorescence; inhibition, % at 20 µM; 1,800 compounds, 25% hits; AID 504614, 2011;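 active = mean inhibition of at least 40% at 20 µM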;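 note: plate controls were DMSO wells for no effect and DEVD-CHO caspase inhibitor control wells for full effect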
Rh110 quench = Rh110 fluorescence interference by putative Apaf-1 inhibitors, confirmation, artefact control for Apaf-1 inhibitor project, biochemical, 20 µM | shares compounds with Apaf-1 inh | quenched caspase reaction | 1,800 tested, under 10 active | AID 504615, 2011 | activation (fluorescence interference), % at 20 µM;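 active = signal rise of 40% or more at 20 µM, treated as a fluorescence artifact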
Fluor interf inh = fluorescence interference of Apaf-1 inhibitor hits, dose response, artefact control for Apaf-1 inhibitor project. shares compounds with Apaf-1 inh. IC50, µM. fluorescence interference counterscreen, Apaf-1 assay format. 460 tested, under 10 active; call rule not given here
The depositor's hits bear a star; nt = no result given.

SMILES | PAD4 FP inh | GSTO1 counter | TDP2 inh | Apaf-1 inh | PRMT1 inh | GSTO1 confirm | Apaf-1 inh conf2 | Rh110 quench | others
CC1(C)N([O-])c2cc([N+](=O)[O-])ccc2[N+]1=O | 30* | 82* | 6 | 66* | 12 | 42* | 70* | 3 | PAD4 confirm=15*;Fluor interf inh=>100
Cc1cc(C)cc(NC(=O)C2(C(=O)C3CC3)CC(c3ccccc3C(F)(F)F)=NO2)c1 (stereo unspecified) | nt | nt | 5 | nt | -4 | nt | nt | nt
CCN(CC)C(=O)C1=C(C)N(Cc2ccc(OC)cc2)C(=O)C(CC(=O)NCC2CCCCC2)C1 (stereo unspecified) | nt | nt | -4 | nt | -4 | nt | nt | nt
Cc1cc2nc3ccc(N(C)C)cc3nc2cc1N | 29* | 47* | -2 | 90* | 70* | 42* | 63* | 5 | PAD4 confirm=31*;Fluor interf inh=>100
CC(C)CCn1c(N)c(S(=O)(=O)c2cccs2)c2nc3ccccc3nc21 | 63* | 57* | 2 | 51* | 4 | -7 | 28 | 2 | PAD4 confirm=-9
Oc1ccc(-c2n[nH]c(=S)n2Cc2ccco2)cc1 | 4 | 1 | 1 | -2 | 5 | nt | nt | nt
C=CCN(CC=C)Cc1c(O)ccc2c1oc(=O)c1ccccc12 | 0 | 55* | -9 | 47* | 4 | 29 | 41* | 3 | Fluor interf inh=>100
Cc1cccc(C)c1NC(=O)CSc1nnc(-c2ccco2)c(-c2ccco2)n1 | -4 | 58* | nt | 42* | nt | 40* | 27 | 2
Cc1ccc(C2=NNC(=Nc3ccc(F)cc3)SC2)cc1 | nt | nt | 2 | nt | -8 | nt | nt | nt
CCC(CN(C)C)Oc1cc(NCc2ccccc2)c2ncn(C(C)C)c2c1 (stereo unspecified) | 38* | nt | nt | 98* | nt | nt | 80* | 5 | PAD4 confirm=-9;Fluor interf inh=>100
COc1cc(OC)c(NC2=CC(=O)C(=O)c3ccccc32)cc1Cl | 11 | 79* | 4 | 92* | 4 | 77* | 92* | 9 | Fluor interf inh=>100
O=C(Nc1cccc(C(F)(F)F)c1)c1ccc2nc(-c3ccco3)c(-c3ccco3)nc2c1 | -26 | 50* | -6 | 66* | 3 | 7 | 44* | 2 | Fluor interf inh=>100
COC(=O)CCC(=O)OC1(C)C(=O)C2=CN(Cc3ccc4c(c3)OCO4)C(c3ccc(OC)cc3)=CC2=C(Br)C1=O (stereo unspecified) | -23 | 31 | nt | 18 | nt | nt | nt | nt
COc1ccc(-n2ccc(=O)c(C(=O)O)n2)c(OC)c1 | 1 | -3 | 9 | -1 | 0 | nt | nt | nt
O=c1[nH]cc(N=Cc2cc([N+](=O)[O-])ccc2O)c(=O)[nH]1 | 2 | 18 | nt | 2 | nt | nt | nt | nt
C/C(=N/NC(=O)CNC(=O)Cc1ccccc1)c1ccc(Cl)cc1 | -2 | 7 | 2 | -8 | -2 | nt | nt | nt
CCc1ccccc1N=Cc1c(C)c(C#N)c2[nH]c3ccccc3n2c1=O | nt | nt | -4 | nt | 0 | nt | nt | nt
Oc1ccc(/C=N/N2CCCCC2)c(O)c1O | -11 | 46* | -11 | 70* | 23* | 14 | 19 | 3

High-throughput results deposited in PubChem BioAssay by several laboratories.
